Assay results gathered from unrelated publications.
Compare with care: the assays were run in different laboratories.
Target: Tyrosine-protein kinase Yes (YES1, Homo sapiens, UniProt P07947)

CCCCC(=O)Nc1ccc(-c2ccc3ncn(CCC)c(=O)c3c2)cn1
remaining binding (binding; competition with immobilised ligand; 0.5 µM): 100%

Cc1ccc(NC(=O)c2ccnc(C(F)(F)F)c2)cc1-c1cc(OCCO)nc(N2CCOCC2)c1
remaining binding (binding; competition with immobilised ligand; 1 µM): 87%

C=CC(=O)N1CCC[C@@H](n2nc(-c3ccc(Oc4ccccc4)cc3)c3c(N)ncnc32)C1
inhibition (enzyme activity; inhibitor; 1 µM): 97%

CN1CCN(C(=O)c2ccc(NC(=O)Nc3ccc(N(C)c4ccnc(Nc5ccc(CS(C)(=O)=O)cc5)n4)cc3)cc2)CC1
remaining binding (binding; competition with immobilised ligand; 1 µM): 96%

CO[C@@H]1[C@H](N(C)C(=O)c2ccccc2)C[C@H]2O[C@]1(C)n1c3ccccc3c3c4c(c5c6ccccc6n2c5c31)C(=O)NC4
inhibition (enzyme activity; inhibitor; 1 µM): 39%

Cc1cc(O)c(-c2ccc([C@@H](C)CN(C)C)cc2)c2c1[nH]c(=O)c1sccc12
inhibition (enzyme activity; inhibitor; 0.1 µM): 10.3%

COc1ccc2oc(-c3ccc4nc(N)oc4c3)c/c(=N\c3ccccc3NC(=O)CCN)c2c1
remaining binding (binding; 1 µM): 101%

C1=C/COCc2cc(ccc2OCCN2CCCC2)Nc2nccc(n2)-c2cccc(c2)COC/1
remaining binding (binding; 0.1 µM): 71%
